Active and inactive are the calls of the source. The calls are words filed in the database; no cut-off is given here.

In experiment [1] the target is T1, Glucocorticoid receptor (Rattus norvegicus) (UniProt P06536).
T1 sequence (whole entry): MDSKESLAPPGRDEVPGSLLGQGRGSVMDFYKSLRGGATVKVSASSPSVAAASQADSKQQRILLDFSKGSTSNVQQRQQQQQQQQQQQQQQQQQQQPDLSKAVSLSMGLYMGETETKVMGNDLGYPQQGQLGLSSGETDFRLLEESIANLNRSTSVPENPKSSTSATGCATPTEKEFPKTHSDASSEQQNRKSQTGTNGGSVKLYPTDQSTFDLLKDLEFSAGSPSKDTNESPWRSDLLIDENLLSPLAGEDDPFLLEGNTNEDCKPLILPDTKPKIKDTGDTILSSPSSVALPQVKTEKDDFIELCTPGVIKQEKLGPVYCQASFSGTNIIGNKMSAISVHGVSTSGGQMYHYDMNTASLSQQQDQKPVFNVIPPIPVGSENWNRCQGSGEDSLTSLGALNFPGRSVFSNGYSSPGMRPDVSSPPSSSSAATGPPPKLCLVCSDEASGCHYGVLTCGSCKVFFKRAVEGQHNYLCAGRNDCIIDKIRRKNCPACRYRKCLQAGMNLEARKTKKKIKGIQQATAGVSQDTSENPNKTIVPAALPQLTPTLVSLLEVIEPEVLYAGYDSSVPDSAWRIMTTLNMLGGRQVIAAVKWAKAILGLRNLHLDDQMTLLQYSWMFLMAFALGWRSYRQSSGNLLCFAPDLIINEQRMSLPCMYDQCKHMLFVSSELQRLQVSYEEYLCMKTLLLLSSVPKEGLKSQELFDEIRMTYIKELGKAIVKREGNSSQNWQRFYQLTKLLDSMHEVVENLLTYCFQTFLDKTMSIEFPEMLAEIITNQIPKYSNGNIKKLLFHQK
Description: In vivo antiinflammatory activity in the rat, alpha-tocopherol filled pouch 100 mg/kg peroral dose; IA = inactive. It is filed as functional, organism-based. Also noted: dose 100 mg/kg. A digest of the protocol: (§1)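 Rats receive an air-filled pouch injected with 0.5 mL DL-α-tocopherol. Oral doses are given daily for 7 days, starting on the day of pouch formation, as suspensions in 1% gum tragacanth. ED50 is in mg/kg po.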

The target of experiment [2] is T1, Glucocorticoid receptor (Rattus norvegicus). Description: In vivo glucocorticoid profile, depression of thymus weight in rat at 5 mg/kg peroral dose. Also noted: dose 5 mg/kg. It is filed as functional, organism-based. Summed up: (§2)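 Two-week oral glucocorticoid profile in rats. Thymus weight, adrenal weight and body weight gain are each expressed as % change from control.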

Experiment [3] has the same target. Put plainly: In vivo glucocorticoid profile, depression of thymus weight in rat at 100 mg/kg peroral dose. It is filed as functional, organism-based. Also noted: dose 100 mg/kg. A digest of the protocol: as §2
Experiment [4] has the same target. Put plainly: In vivo glucocorticoid profile, depression of body weight gain without altered food consumption in rat at 5 mg/kg peroral dose. The class given is functional, organism-based. Also noted: dose 5 mg/kg. Summed up:
as §2

The target is the same in experiment [5]. Description: (§3) In vivo glucocorticoid profile, depression of adrenal weight in rat at 100 mg/kg peroral dose. The class given is functional, organism-based. Also noted: dose 100 mg/kg. Summed up: as §2
Experiment [6] has the same target. Description: In vivo glucocorticoid profile, depression of adrenal weight in rat at 5 mg/kg peroral dose. More on the design: dose 5 mg/kg. It is filed as functional, organism-based. Summed up:
as §2

For experiment [7] the target is unchanged. Description: In vivo glucocorticoid profile, depression of body weight gain without altered food consumption in rat at 100 mg/kg peroral dose. The class given is functional, organism-based. More on the design: dose 100 mg/kg. Summed up: as §2
Experiment [8] has the same target. Put plainly: Relative binding affinity (RBA) for glucocorticoid receptor from rat liver cytosol by displacement of [3H]-RU-28,362. Summed up:
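Competitive binding to glucocorticoid receptor in liver cytosol from adrenalectomized rats, with [3H]RU28362 as ligand. RBA is derived from the concentrations of dexamethasone and of competitor giving 50% binding inhibition. A value of zero means binding was too low to measure.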
On the technique in general: Loss of bound radioactivity is the signal in a displacement assay; it reports binding, not function.

Experiment [9] shares this target. Description: In vivo glucocorticoid profile, depression of body weight gain without altered food consumption in rat at 50 mg/kg peroral dose. The class given is functional, organism-based. More on the design: dose 50 mg/kg. A digest of the protocol: as §2
Experiment [10] has the same target. Description: In vivo glucocorticoid profile, depression of thymus weight in rat at 50 mg/kg peroral dose. More on the design: dose 50 mg/kg. The class given is functional, organism-based. Summed up:
as §2

Experiment [11] has the same target. Description: In vivo antiinflammatory activity in the rat, alpha-tocopherol filled pouch 25 mg/kg peroral dose; IA = inactive. It is filed as functional, organism-based. Also noted: dose 25 mg/kg. A digest of the protocol: as §1
The target is the same in experiment [12]. Description: In vivo glucocorticoid profile, depression of adrenal weight in rat at 50 mg/kg peroral dose. It is filed as functional, organism-based. Also noted: dose 50 mg/kg. Summed up: as §2
Experiment [13] shares this target. Description: In vivo anti-inflammatory activity in the rat, alpha-tocopherol filled pouch peroral dose. The class given is functional, organism-based. Summed up: as §1
For experiment [14] the target is unchanged. Put plainly: In vivo glucocorticoid profile, depression of adrenal weight in rat at 1 mg/kg peroral dose. The class given is functional, organism-based. Also noted: dose 1 mg/kg. Summed up: as §2
The target is the same in experiment [15]. Put plainly: In vivo glucocorticoid profile, depression of thymus weight in rat at 1 mg/kg peroral dose. The class given is functional, organism-based. Also noted: dose 1 mg/kg. Summed up:
as §2

Experiment [16] shares this target. Description: In vivo glucocorticoid profile, depression of body weight gain without altered food consumption in rat at 1 mg/kg peroral dose. It is filed as functional, organism-based. Also noted: dose 1 mg/kg. A digest of the protocol:
as §2

The target is the same in experiment [17]. Described as §3. The class given is functional, organism-based. More on the design: dose 100 mg/kg. Summed up: (§4)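 Two-week oral dosing test in rats. At the end, thymus weight, adrenal weight and body weight gain are recorded and expressed as % change from control.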
This is another data set of the same source.

Experiment [18] shares this target. Put plainly: (§5) In vivo glucocorticoid profile, depression of adrenal weight in rat at 25 mg/kg peroral dose. It is filed as functional, organism-based. More on the design: dose 25 mg/kg. Summed up:
as §2

Experiment [19] shares this target. Put plainly: (§6) In vivo glucocorticoid profile, depression of thymus weight in rat at 25 mg/kg peroral dose. The class given is functional, organism-based. More on the design: dose 25 mg/kg. Summed up: as §2
The target is the same in experiment [20]. Put plainly: In vivo glucocorticoid profile, depression of body weight gain without altered food consumption in rat at 25 mg/kg peroral dose. More on the design: dose 25 mg/kg. It is filed as functional, organism-based. A digest of the protocol: as §2
Experiment [21] shares this target. Description: In vivo antiinflammatory activity in the rat, alpha-tocopherol filled pouch peroral dose; IA = inactive. It is filed as functional, organism-based. A digest of the protocol:
as §1

The target is the same in experiment [22]. The description is as §6. The class given is functional, organism-based. More on the design: dose 25 mg/kg. A digest of the protocol:
as §4
The source holds these as a separate data set.

For experiment [23] the target is unchanged. The description is as §5. It is filed as functional, organism-based. More on the design: dose 25 mg/kg. A digest of the protocol:
as §4
The source holds these as a separate data set.

Regarding `CCOC(=O)C1(C(=O)OCC)CCC=C2[C@@H]1CCC1=Cc3c(cnn3-c3ccc(F)cc3)C[C@@]12C`, the ED50 result in experiment [1] was “inactive”. Moreover, the Change in experiment [2] is 0%; in experiment [3] it was -80%; in experiment [5], -47%; in experiment [6] it was 0%. Besides, the Weight gain is 0 in experiment [4] and -186 in experiment [7].
The compound `CN1C(=O)N(C)C(=O)C2(CC=C3[C@H](CC[C@H]4Cc5c(cnn5-c5ccncc5)C[C@]34C)O2)C1=O` returned an RBA in [8] of 0%.
In [9], `CC(C)N1C(=O)N(C(C)C)C(=O)C2(CC=C3[C@H](CCC4=Cc5c(cnn5-c5ccc(F)cc5)C[C@@]43C)O2)C1=O` yielded a Weight gain of 0. The Change in experiment [10] and in [12] was 0% throughout. In addition, the ED50 result in [11] is “inactive”.
`CCCN1C(=O)N(CCC)C(=O)C2(CC=C3[C@H](CCC4=Cc5c(cnn5-c5ccc(F)cc5)C[C@@]43C)O2)C1=O`: in [9], the Weight gain amounted to 0. For the same compound, the Change in experiment [10] and in [12] was 0% throughout. In addition, the ED50 entry in experiment [11] was “inactive”.
`C[C@H]1C[C@@H]2[C@H]([C@@H](O)C[C@@]3(C)[C@H]2CC[C@]3(O)C(=O)CO)[C@@]2(C)C=CC(=O)C=C12`: the Change was -70% in experiment [2], 0% in experiment [14], -42% in experiment [6] and -40% in experiment [15]. For the same compound, the 50% effective dose (ED50) in experiment [13] came to 2 mg/kg. For the same compound, the results for the Weight gain in [4] and in experiment [16] were -79 and -45, respectively.
In the case of `CCN1C(=O)N(CC)C(=O)C2(CC=C3[C@H](CCC4=Cc5c(cnn5-c5ccc(F)cc5)C[C@@]43C)O2)C1=O`, the Change in experiment [17] is -45%; in [18] it was 0%; in experiment [3], -34%; in experiment [19] it was -34%. In experiment [20], this compound had a Weight gain of 0. Also, the ED50 entry in experiment [11] is “inactive”.
With `C[C@]12Cc3cnn(-c4ccc(F)cc4)c3C=C1CC[C@@H]1OC3(CC=C12)C(=O)c1ccccc1C3=O`, the Change is -79% in [2], -56% in experiment [14], -64% in experiment [6] and -61% in experiment [15]. For the same compound, the ED50 in experiment [13] turned out to be 10 mg/kg. Moreover, the results for the Weight gain in experiment [4] and in experiment [16] were -224 and -129, respectively.
As to `C[C@]12Cc3cnn(-c4ccc(F)cc4)c3C=C1CC[C@H]1C2=CCCC1c1ccccn1` (some centres not stated), in [21], the ED50 result was “inactive”. The Change in [3] was -64%; in experiment [5] it was -48%. For the same compound, the Weight gain in experiment [7] was -88.
Regarding `C[C@]12Cc3cnn(-c4ccccc4)c3C=C1CC[C@@H]1OC3(CC=C12)C(=O)c1ccccc1C3=O`, the ED50 entry in experiment [21] was “inactive”. The Change is -62% in experiment [22], -50% in [23], -51% in experiment [2] and -38% in experiment [6]. Further, the Weight gain in experiment [4] is -62; in experiment [20], -86.

The ED50 is the dose at which the effect has come halfway, by size or by number of responders.
